From ChEMBL document CHEMBL3739398, “Inhibition of Invasion in Pancreatic Cancer Cells by Conjugate of EPA with β(3,3)-Pip-OH via PI3K/Akt/NF-kB Pathway” (ACS Med Chem Lett, 2015)
Active and inactive are the calls of the source. No cut-off for these calls is given here.

Tests used:
[1] = Cytotoxicity against human PC3 cells by MTT assay; format: functional, cell-based; conditions: PC-3
[2] = Cytotoxicity against human HCT116 cells by MTT assay; format: functional, cell-based; conditions: HCT-116
[3] = Cytotoxicity against human PANC1 cells by MTT assay; format: functional, cell-based; conditions: PANC-1
[4] = Downregulation of PI3K-p85 alpha expression in human PANC1 cells by western blot analysis; format: functional, cell-based; conditions: PANC-1
Procedure, shortened: (§1)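 PANC-1 seeded in six-well plates and treated with indicated compound concentrations; whole-cell lysates probed for target proteins by Western blotting.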

[5] = Downregulation of NF-kappaB expression in human PANC1 cells by western blot analysis; format: functional, cell-based; conditions: PANC-1; procedure, shortened: as §1
[6] = Effect on total mTOR expression in human PANC1 cells at 2 and 4 uM by western blot analysis; format: cell-based; conditions: panc-1; procedure, shortened: as §1
PANC-1 [7] = assay: Inhibition of cell invasion in human PANC1 cells at 2 and 4 uM for 24 hrs by matrigel invasion assay; format: functional, cell-based
Procedure, shortened: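 Boyden chamber matrigel invasion: PANC-1 treated 24 h with compound (2.0 and 4.0 μM); invaded cells counted in five random fields per group under inverted microscope (20×); three independent experiments, p < 0.05.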

[8] = Upregulation of TIMP1 expression in human PANC1 cells by western blot analysis; format: functional, cell-based; conditions: PANC-1; procedure, shortened: as §1
[9] = Upregulation of E-cadherin expression in human PANC1 cells at 2 and 4 uM by western blot analysis; format: functional, cell-based; conditions: PANC-1; procedure, shortened: as §1
PANC-1 [10] = assay: Inhibition of colony formation in human PANC1 cells at 2 and 4 uM for 5 days by crystal violet staining based microscopic analysis; format: functional, cell-based
Procedure, shortened: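 PANC-1 seeded at 1 × 10^3 cells/well, treated with compound alongside DMSO for 5 days; crystal violet-stained colonies counted in random fields and imaged under inverted microscope (20×); three independent experiments.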

PANC-1 [11] = assay: Antimetastatic activity in human PANC1 cells at 2 and 4 uM after 24 hrs by fluorescent gelatin degradation assay; format: functional, cell-based
Procedure, shortened: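 PANC-1 grown 24 h on coverslips coated with cross-linked FITC-conjugated gelatin in presence of compound; matrix degradation spots visualized by fluorescence and degraded area highlighted by image analysis.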

PANC-1 [12] = assay: Inhibition of cell invasion in human PANC1 cells by 3D invasion assay in presence of neutralized collagen; format: functional, cell-based
Procedure, shortened: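 PANC-1 mixed with neutralized collagen, spotted centrally in wells and solidified as a cell-collagen hemisphere; fresh medium with or without compound added; invasion beyond the original collagen boundary scored against DMSO-treated cells.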

[13] = Downregulation of MMP-9 expression in human PANC1 cells at 2 and 4 uM by western blot analysis; format: functional, cell-based; conditions: PANC-1; procedure, shortened: as §1
[14] = Downregulation of MMP-2 expression in human PANC1 cells at 2 and 4 uM by western blot analysis; format: functional, cell-based; conditions: PANC-1; procedure, shortened: as §1
[15] = Downregulation of S6K expression in human PANC1 cells at 2 and 4 uM by western blot analysis; format: functional, cell-based; conditions: PANC-1; procedure, shortened: as §1
[16] = Downregulation of PI3K-p110 alpha expression in human PANC1 cells by western blot analysis; format: functional, cell-based; conditions: PANC-1; procedure, shortened: as §1
PANC-1 [17] = assay: Inhibition of cell migration in human PANC1 cells at 2 and 4 microM after 48 hrs by wound healing assay; format: functional, cell-based
Procedure, shortened: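 Scratch wound made in PANC-1 monolayer; cells treated with compound at 2.0 and 4.0 μM, DMSO vehicle control; wound area photographed at 20× magnification at 0 h and after incubation; statistics from three independent experiments.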

PANC-1 [18] = assay: Inhibition of PI3K-mediated mTOR phosphorylation in human PANC1 cells at 2 and 4 uM by western blot analysis; format: cell-based; procedure, shortened: as §1
PANC-1 [19] = assay: Inhibition of PI3K-mediated Akt phosphorylation at S473 residue in human PANC1 cells by western blot analysis; format: cell-based; procedure, shortened: as §1

Row | Compound | IC50 [1] | IC50 [2] | IC50 [3] | also measured
1 | CCC(/C=C/C(=O)N1CCC[C@H]1C(=O)OC)=C\c1ccc2c(c1)OCO2 | 16 µM | 49.8 µM | 42.2 µM | –
2 | CCC(/C=C/C(=O)O)=C\c1ccc2c(c1)OCO2 | > 100 µM | > 100 µM | > 100 µM | –
3 | CCC(/C=C/C(=O)NC1(CC(=O)OC)CCCCC1)=C\c1ccc2c(c1)OCO2 | 20 µM | > 100 µM | > 100 µM | –
4 | CCCCC(=O)NC1(CC(=O)NNc2ccccc2)CCN(C(=O)/C=C/C(=C/c2ccc3c(c2)OCO3)CC)CC1 | 15 µM | > 100 µM | 4 µM | inhibition [4]: Dose-dependent effect; inhibition [5]: Dose-dependent effect; Activity [6]: Non-toxic; inhibition (PANC-1 [7]): Active; Activity [8]: Dose-dependent effect; Activity [9]: Active; inhibition (PANC-1 [10]): Active; inhibition (PANC-1 [11]): Active; inhibition (PANC-1 [12]): Dose-dependent effect; inhibition [13]: Active; inhibition [14]: Active; inhibition [15]: Active; inhibition [16]: Dose-dependent effect; inhibition (PANC-1 [17]): Active; inhibition (PANC-1 [18]): Active; inhibition (PANC-1 [19]): Dose-dependent effect
5 | CCC(/C=C/C(=O)N[C@@H](Cc1ccccc1)C(=O)OC)=C\c1ccc2c(c1)OCO2 | 41.9 µM | 48.3 µM | > 100 µM | –
6 | CCC(/C=C/C(=O)N[C@@H](C)C(=O)OC)=C\c1ccc2c(c1)OCO2 | 43.5 µM | 47.1 µM | 6.7 µM | –
7 | CCC(/C=C/C(=O)NCC1(CC(=O)OC)CCCCC1)=C\c1ccc2c(c1)OCO2 | 45.2 µM | 47.6 µM | 10 µM | –
